From ChEMBL document CHEMBL1629456, “ApoA-I mimetic peptides promote pre-β HDL formation in vivo causing remodeling of HDL and triglyceride accumulation at higher dose” (Bioorg Med Chem, 2010)
The source made the active and inactive calls. No cut-off for these calls is given here. *1 amine or outer side, *2 acyl side, *3 side chain or, on linkers, in order; H or OH if unused. Where a SMILES comes first, the peptide text is derived from it. [ ]: non-standard residue; d: D form. Gly(oct-7-en-1-yl) = C=CCCCCCC[C@H](N)C(=O)O; Ala(5-hexenyl) = C=CCCCCC[C@H](N)C(=O)O; dNle(6-vinyl) = C=CCCCC[C@@H](N)C(=O)O; Gly(octyl) = CCCCCCCC[C@H](N)C(=O)O; X1 = CCCCCCC[C@H](N[*:1])C(=O)[*:2]

Columns and labels:
[1] = Plasma concentration in C57/BL6 mouse at 60 mg/kg, sc after 3 hrs; assay type: ADME, organism-based, C57Bl/6; set-up: dose 60 mg/kg, route subcutaneous
Outline: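 Male C57Bl/6 mice were dosed subcutaneously with peptide in 50 mM mannitol/PBS. Serum was taken by cardiac puncture, and peptide was measured by LC–MS/MS after acetonitrile protein precipitation.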

[2] = target: Phospholipid-transporting ATPase ABCA1 (Mus musculus, UniProt P41233); test: Induction of ABCA1-mediated [3H]cholesterol efflux in mouse RAW 264.7 macrophages after 24 hrs
Plasma = test: Induction of pre-beta HDL formation in human plasma after 2 hrs by ELISA; assay type: functional, cell-free
Outline: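 Increasing peptide concentrations were incubated with normal human plasma at 37 °C for 2 h. Pre-β HDL was quantified by a commercial human pre-β HDL ELISA.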

[3] = target: Lipoprotein lipase (Bos taurus) (UniProt P11151); test: Inhibition of Lipoprotein lipase in vitro

Phospholipid-transporting ATPase ABCA1, sequence (P41233 whole entry): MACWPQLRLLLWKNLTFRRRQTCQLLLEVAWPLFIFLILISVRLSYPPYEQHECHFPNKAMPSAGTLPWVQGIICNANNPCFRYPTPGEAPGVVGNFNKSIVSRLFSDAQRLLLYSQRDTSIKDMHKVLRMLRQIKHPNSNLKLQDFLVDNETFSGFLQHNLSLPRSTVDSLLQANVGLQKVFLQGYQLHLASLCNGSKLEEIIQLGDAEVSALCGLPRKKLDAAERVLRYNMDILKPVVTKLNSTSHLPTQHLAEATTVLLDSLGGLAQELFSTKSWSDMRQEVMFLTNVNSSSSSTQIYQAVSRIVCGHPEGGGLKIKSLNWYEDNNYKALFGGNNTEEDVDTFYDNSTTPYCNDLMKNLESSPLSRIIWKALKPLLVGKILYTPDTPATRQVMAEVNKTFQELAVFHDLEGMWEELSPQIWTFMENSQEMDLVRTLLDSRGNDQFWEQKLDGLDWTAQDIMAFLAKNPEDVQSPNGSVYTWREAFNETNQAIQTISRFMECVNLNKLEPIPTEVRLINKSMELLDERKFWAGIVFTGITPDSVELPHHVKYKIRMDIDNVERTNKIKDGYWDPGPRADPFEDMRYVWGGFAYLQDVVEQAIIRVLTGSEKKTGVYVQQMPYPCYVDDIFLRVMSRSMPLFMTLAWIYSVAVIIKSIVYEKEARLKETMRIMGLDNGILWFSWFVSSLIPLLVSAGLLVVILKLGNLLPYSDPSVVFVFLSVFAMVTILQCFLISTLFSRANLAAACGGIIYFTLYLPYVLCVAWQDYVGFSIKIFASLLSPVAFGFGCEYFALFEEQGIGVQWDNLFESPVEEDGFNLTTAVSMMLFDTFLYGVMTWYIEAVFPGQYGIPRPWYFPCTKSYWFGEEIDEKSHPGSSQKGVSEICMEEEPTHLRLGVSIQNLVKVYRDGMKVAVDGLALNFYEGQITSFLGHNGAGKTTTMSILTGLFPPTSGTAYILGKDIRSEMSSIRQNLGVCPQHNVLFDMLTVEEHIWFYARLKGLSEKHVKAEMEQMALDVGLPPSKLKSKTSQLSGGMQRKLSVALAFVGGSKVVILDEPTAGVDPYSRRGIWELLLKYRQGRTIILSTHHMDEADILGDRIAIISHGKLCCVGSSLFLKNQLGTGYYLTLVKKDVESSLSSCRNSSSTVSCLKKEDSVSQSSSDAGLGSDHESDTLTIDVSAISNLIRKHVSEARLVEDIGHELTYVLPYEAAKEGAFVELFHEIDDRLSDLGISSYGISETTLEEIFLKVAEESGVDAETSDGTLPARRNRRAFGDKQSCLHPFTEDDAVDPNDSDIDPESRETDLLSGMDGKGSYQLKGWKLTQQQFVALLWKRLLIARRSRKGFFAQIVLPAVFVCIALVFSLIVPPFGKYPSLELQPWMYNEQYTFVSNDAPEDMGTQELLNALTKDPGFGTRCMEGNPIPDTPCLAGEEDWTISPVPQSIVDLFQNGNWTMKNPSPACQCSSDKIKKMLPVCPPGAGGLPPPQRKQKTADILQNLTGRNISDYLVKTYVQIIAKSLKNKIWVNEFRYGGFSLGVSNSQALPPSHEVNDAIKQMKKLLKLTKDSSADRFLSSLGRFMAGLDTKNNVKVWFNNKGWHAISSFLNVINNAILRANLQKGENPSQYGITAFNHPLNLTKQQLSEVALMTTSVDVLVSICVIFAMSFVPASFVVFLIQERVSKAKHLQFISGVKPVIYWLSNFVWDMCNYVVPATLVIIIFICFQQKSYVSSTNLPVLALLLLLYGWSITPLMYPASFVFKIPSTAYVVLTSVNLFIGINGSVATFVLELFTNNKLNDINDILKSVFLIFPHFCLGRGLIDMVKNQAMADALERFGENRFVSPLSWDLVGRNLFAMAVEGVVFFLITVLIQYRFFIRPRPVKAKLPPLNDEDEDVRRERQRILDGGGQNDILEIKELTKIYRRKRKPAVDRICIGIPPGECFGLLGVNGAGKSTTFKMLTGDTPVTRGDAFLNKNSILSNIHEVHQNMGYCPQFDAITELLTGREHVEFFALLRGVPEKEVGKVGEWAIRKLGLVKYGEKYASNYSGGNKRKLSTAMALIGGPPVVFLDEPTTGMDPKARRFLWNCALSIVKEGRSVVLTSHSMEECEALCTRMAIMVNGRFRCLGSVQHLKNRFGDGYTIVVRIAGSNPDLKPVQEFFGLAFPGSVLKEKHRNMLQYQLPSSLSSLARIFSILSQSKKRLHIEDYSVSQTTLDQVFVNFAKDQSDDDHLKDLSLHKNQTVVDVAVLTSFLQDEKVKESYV

Row | Compound | EC50 [2] [µM] | other results
1 | CCCCCCCC[C@H](NC(=O)[C@H](CCC(=O)O)NC(=O)[C@H](CC(N)=O)NC(=O)[C@H](CC(C)C)NC(=O)[C@H](CCCCN)NC(=O)[C@H](CCC(=O)O)NC(=O)[C@H](CCCN=C(N)N)NC(=O)[C@H](Cc1ccccc1)NC(=O)[C@H](CCC(=O)O)NC(=O)[C@H](CC(=O)O)NC(=O)[C@H](CC(C)C)NC(=O)[C@@H](NC(=O)[C@@H]1CCCN1C(C)=O)C(C)C)C(=O)N[C@@H](CC(C)C)C(=O)N[C@@H](CCC(=O)O)C(=O)N[C@@H](C)C(=O)N[C@@H](CC(C)C)C(=O)N[C@@H](CCCCN)C(=O)N[C@@H](CCC(N)=O)C(=O)N[C@@H](CCCCN)C(=O)N[C@@H](CC(C)C)C(=O)N[C@@H](CCCCN)C(N)=O (Ac-PVLDEFREKLNE[Gly(octyl)]LEALKQKLK-NH2) | 0.7 | concentration at 3 h [1]: 188 µM
2 | CCCCCCC[C@H](NC(=O)[C@H](CCC(=O)O)NC(=O)[C@H](CC(N)=O)NC(=O)[C@H](CC(C)C)NC(=O)[C@H](CCCCN)NC(=O)[C@H](CCC(=O)O)NC(=O)[C@H](CCCNC(=N)N)NC(=O)[C@H](Cc1ccccc1)NC(=O)[C@H](CCC(=O)O)NC(=O)[C@H](CC(=O)O)NC(=O)[C@H](CC(C)C)NC(=O)[C@@H](NC(=O)[C@@H]1CCCN1C(C)=O)C(C)C)C(=O)N[C@@H](CC(C)C)C(=O)N[C@@H](CCC(=O)O)C(=O)N[C@@H](C)C(=O)N[C@@H](CC(C)C)C(=O)N[C@@H](CCCCN)C(=O)N[C@@H](CCC(N)=O)C(=O)N[C@@H](CCCCN)C(=O)N[C@@H](CC(C)C)C(=O)N[C@@H](CCCCN)C(N)=O (Ac-PVLDEFREKLNE[X1]LEALKQKLK-NH2) | – | Activity (Plasma): Dose-dependent effect
3 | C=CCCCCC[C@H](NC(=O)[C@H](CCC(=O)O)NC(=O)[C@H](CC(N)=O)NC(=O)[C@H](CC(C)C)NC(=O)[C@H](CCCCN)NC(=O)[C@H](CCC(=O)O)NC(=O)[C@H](CCCNC(=N)N)NC(=O)[C@H](Cc1ccccc1)NC(=O)[C@H](CCC(=O)O)NC(=O)[C@H](CC(=O)O)NC(=O)[C@H](CC(C)C)NC(=O)[C@H](CCCCCC=C)NC(=O)[C@@H]1CCCN1C(C)=O)C(=O)N[C@@H](CC(C)C)C(=O)N[C@@H](CCC(=O)O)C(=O)N[C@@H](C)C(=O)N[C@@H](CC(C)C)C(=O)N[C@@H](CCCCN)C(=O)N[C@@H](CCC(N)=O)C(=O)N[C@@H](CCCCN)C(=O)N[C@@H](CC(C)C)C(=O)N[C@@H](CCCCN)C(N)=O (Ac-P[Ala(5-hexenyl)]LDEFREKLNE[Ala(5-hexenyl)]LEALKQKLK-NH2) | – | Activity (Plasma): inactive
4 | CC(=O)N[C@H](CC(=O)O)C(=O)N[C@H](Cc1c[nH]c2ccccc12)C(=O)N[C@H](Cc1ccccc1)C(=O)N[C@H](CCCCN)C(=O)N[C@H](C)C(=O)N[C@H](Cc1ccccc1)C(=O)N[C@H](Cc1ccc(O)cc1)C(=O)N[C@H](CC(=O)O)C(=O)N[C@H](CCCCN)C(=O)N[C@@H](C(=O)N[C@H](C)C(=O)N[C@H](CCC(=O)O)C(=O)N[C@H](CCCCN)C(=O)N[C@H](Cc1ccccc1)C(=O)N[C@H](CCCCN)C(=O)N[C@H](CCC(=O)O)C(=O)N[C@H](C)C(=O)N[C@H](Cc1ccccc1)C(N)=O)C(C)C (Ac-[dD][dW][dF][dK][dA][dF][dY][dD][dK][dV][dA][dE][dK][dF][dK][dE][dA][dF]-NH2) | 2 | IC50 [3]: 24 µM
5 | C=CCCCCCC[C@H](NC(=O)[C@H](CCC(=O)O)NC(=O)[C@H](CC(N)=O)NC(=O)[C@H](CC(C)C)NC(=O)[C@H](CCCCN)NC(=O)[C@H](CCC(=O)O)NC(=O)[C@H](CCCNC(=N)N)NC(=O)[C@H](Cc1ccccc1)NC(=O)[C@H](CCC(=O)O)NC(=O)[C@H](CC(=O)O)NC(=O)[C@H](CC(C)C)NC(=O)[C@@H](NC(=O)[C@@H]1CCCN1C(C)=O)C(C)C)C(=O)N[C@@H](CC(C)C)C(=O)N[C@@H](CCC(=O)O)C(=O)N[C@@H](C)C(=O)N[C@@H](CC(C)C)C(=O)N[C@@H](CCCCN)C(=O)N[C@@H](CCC(N)=O)C(=O)N[C@@H](CCCCN)C(=O)N[C@@H](CC(C)C)C(=O)N[C@@H](CCCCN)C(N)=O (Ac-PVLDEFREKLNE[Gly(oct-7-en-1-yl)]LEALKQKLK-NH2) | – | Activity (Plasma): Dose-dependent effect
6 | Ac-PVLDEFREKLNEELEALKQKLK-NH2 | > 100 | concentration at 3 h [1]: 0.33 µM
7 | C=CCCCC[C@@H](NC(=O)[C@H](CCCCN)NC(=O)[C@H](CCC(N)=O)NC(=O)[C@H](CCCCN)NC(=O)[C@H](CC(C)C)NC(=O)[C@H](C)NC(=O)[C@H](CCC(=O)O)NC(=O)[C@H](CC(C)C)NC(=O)[C@H](CCC(=O)O)NC(=O)[C@H](CCC(=O)O)NC(=O)[C@H](CC(N)=O)NC(=O)[C@H](CC(C)C)NC(=O)[C@H](CCCCN)NC(=O)[C@H](CCC(=O)O)NC(=O)[C@H](CCCNC(=N)N)NC(=O)[C@H](Cc1ccccc1)NC(=O)[C@H](CCC(=O)O)NC(=O)[C@H](CC(=O)O)NC(=O)[C@H](CC(C)C)NC(=O)[C@@H](NC(=O)[C@@H]1CCCN1C(C)=O)C(C)C)C(=O)N[C@@H](CCCCN)C(N)=O | > 100 | –
8 | C=CCCCCC[C@@H](NC(=O)[C@H](CCC(=O)O)NC(=O)[C@H](CC(=O)O)NC(=O)[C@H](CC(C)C)NC(=O)[C@@H](NC(=O)[C@@H]1CCCN1C(C)=O)C(C)C)C(=O)N[C@@H](CCCNC(=N)N)C(=O)N[C@@H](CCC(=O)O)C(=O)N[C@@H](CCCCN)C(=O)N[C@@H](CC(C)C)C(=O)N[C@@H](CC(N)=O)C(=O)N[C@@H](CCC(=O)O)C(=O)N[C@@H](CCC(=O)O)C(=O)N[C@@H](CC(C)C)C(=O)N[C@@H](CCC(=O)O)C(=O)N[C@@H](C)C(=O)N[C@@H](CC(C)C)C(=O)N[C@@H](CCCCN)C(=O)N[C@@H](CCC(N)=O)C(=O)N[C@@H](CCCCN)C(=O)N[C@@H](CC(C)C)C(=O)N[C@@H](CCCCN)C(N)=O | > 100 | –
9 | C=CCCCC[C@@H](NC(=O)[C@H](C)NC(=O)[C@H](CCC(=O)O)NC(=O)[C@H](CC(C)C)NC(=O)[C@H](CCC(=O)O)NC(=O)[C@H](CCC(=O)O)NC(=O)[C@H](CC(N)=O)NC(=O)[C@H](CC(C)C)NC(=O)[C@H](CCCCN)NC(=O)[C@H](CCC(=O)O)NC(=O)[C@H](CCCNC(=N)N)NC(=O)[C@H](Cc1ccccc1)NC(=O)[C@H](CCC(=O)O)NC(=O)[C@H](CC(=O)O)NC(=O)[C@H](CC(C)C)NC(=O)[C@@H](NC(=O)[C@@H]1CCCN1C(C)=O)C(C)C)C(=O)N[C@@H](CCCCN)C(=O)N[C@@H](CCC(N)=O)C(=O)N[C@@H](CCCCN)C(=O)N[C@@H](CC(C)C)C(=O)N[C@@H](CCCCN)C(N)=O | > 100 | –
10 | C=CCCC[C@@H](NC(=O)[C@H](CCC(=O)O)NC(=O)[C@H](CC(=O)O)NC(=O)[C@H](CC(C)C)NC(=O)[C@@H](NC(=O)[C@@H]1CCCN1C(C)=O)C(C)C)C(=O)N[C@@H](CCCNC(=N)N)C(=O)N[C@@H](CCC(=O)O)C(=O)N[C@@H](CCCCN)C(=O)N[C@@H](CC(C)C)C(=O)N[C@@H](CC(N)=O)C(=O)N[C@@H](CCC(=O)O)C(=O)N[C@@H](CCC(=O)O)C(=O)N[C@@H](CC(C)C)C(=O)N[C@@H](CCC(=O)O)C(=O)N[C@@H](C)C(=O)N[C@@H](CC(C)C)C(=O)N[C@@H](CCCCN)C(=O)N[C@@H](CCC(N)=O)C(=O)N[C@@H](CCCCN)C(=O)N[C@@H](CC(C)C)C(=O)N[C@@H](CCCCN)C(N)=O | > 100 | –
11 | C=CCCCCC[C@H](NC(=O)[C@H](CCC(=O)O)NC(=O)[C@H](CC(N)=O)NC(=O)[C@H](CC(C)C)NC(=O)[C@H](CCCCN)NC(=O)[C@H](CCC(=O)O)NC(=O)[C@H](CCCN=C(N)N)NC(=O)[C@@H](CCCCC=C)NC(=O)[C@H](CCC(=O)O)NC(=O)[C@H](CC(=O)O)NC(=O)[C@H](CC(C)C)NC(=O)[C@@H](NC(=O)[C@@H]1CCCN1C(C)=O)C(C)C)C(=O)N[C@@H](CC(C)C)C(=O)N[C@@H](CCC(=O)O)C(=O)N[C@@H](C)C(=O)N[C@@H](CC(C)C)C(=O)N[C@@H](CCCCN)C(=O)N[C@@H](CCC(N)=O)C(=O)N[C@@H](CCCCN)C(=O)N[C@@H](CC(C)C)C(=O)N[C@@H](CCCCN)C(N)=O (Ac-PVLDE[dNle(6-vinyl)]REKLNE[Ala(5-hexenyl)]LEALKQKLK-NH2) | 0.8 | concentration at 3 h [1]: 116 µM
12 | C=CCCCCC[C@@H](NC(=O)[C@@H]1CCCN1C(C)=O)C(=O)N[C@@H](CC(C)C)C(=O)N[C@@H](CC(=O)O)C(=O)N[C@@H](CCC(=O)O)C(=O)N[C@@H](Cc1ccccc1)C(=O)N[C@@H](CCCNC(=N)N)C(=O)N[C@@H](CCC(=O)O)C(=O)N[C@@H](CCCCN)C(=O)N[C@@H](CC(C)C)C(=O)N[C@@H](CC(N)=O)C(=O)N[C@@H](CCC(=O)O)C(=O)N[C@@H](CCC(=O)O)C(=O)N[C@@H](CC(C)C)C(=O)N[C@@H](CCC(=O)O)C(=O)N[C@@H](C)C(=O)N[C@@H](CC(C)C)C(=O)N[C@@H](CCCCN)C(=O)N[C@@H](CCC(N)=O)C(=O)N[C@@H](CCCCN)C(=O)N[C@@H](CC(C)C)C(=O)N[C@@H](CCCCN)C(N)=O | > 100 | –
13 | C=CCCCC[C@@H](NC(=O)[C@@H](NC(=O)[C@@H]1CCCN1C(C)=O)C(C)C)C(=O)N[C@@H](CC(=O)O)C(=O)N[C@@H](CCC(=O)O)C(=O)N[C@@H](Cc1ccccc1)C(=O)N[C@@H](CCCNC(=N)N)C(=O)N[C@@H](CCC(=O)O)C(=O)N[C@@H](CCCCN)C(=O)N[C@@H](CC(C)C)C(=O)N[C@@H](CC(N)=O)C(=O)N[C@@H](CCC(=O)O)C(=O)N[C@@H](CCC(=O)O)C(=O)N[C@@H](CC(C)C)C(=O)N[C@@H](CCC(=O)O)C(=O)N[C@@H](C)C(=O)N[C@@H](CC(C)C)C(=O)N[C@@H](CCCCN)C(=O)N[C@@H](CCC(N)=O)C(=O)N[C@@H](CCCCN)C(=O)N[C@@H](CC(C)C)C(=O)N[C@@H](CCCCN)C(N)=O | > 100 | –
